Measured values gathered from unrelated publications.
Compare with care: the assays were run in different laboratories. pIC50: −log10 of the molar value.
UGT1A6: UDP-glucuronosyltransferase 1A6 (UGT1A6, Homo sapiens, UniProt P19224)
CYP2B6: Cytochrome P450 2B6 (CYP2B6, Homo sapiens, UniProt P20813)

| Structure (SMILES) | target or system | assay | system | conditions | measurement | value |
| --- | --- | --- | --- | --- | --- | --- |
| Oc1c(Br)cc(Cl)c2cccnc12 | – | – | Sprague-Dawley rat, plasma | oral, 20 mg/kg | CL/F | 85 mL/min/kg |
| Fc1ccc(-c2csc(NN=Cc3ccccc3C(F)(F)F)n2)cc1 | – | haemolysis | human | 100 µM, 30 min, pH 7.4 | haemolysis | 45.7% |
| CCOP(=O)(OCC)[C@@H]1C[C@H](n2cc(-c3ccccc3)nn2)ON1C | HeLa | cell growth or viability | – | 72 h | CC50 | > 250 µM |
| C[C@H](O)c1cc(C(=O)N[C@@H](C)Cn2ccc(-c3ccc(C#N)c(Cl)c3)n2)n[nH]1 | UGT1A6 | enzyme activity, inhibitor | human, liver microsomes | – | pIC50 | < 4.00 |
| Fc1ccc(-c2csc(NN=Cc3ccc(C(F)(F)F)cc3)n2)cc1 | – | haemolysis | human | 50 µM, 30 min, pH 7.4 | haemolysis | 25.7% |
| COc1cccc(-n2cc(CN3CCN(C(=O)c4c(C)nc5ccc(Cl)cn45)CC3)nn2)c1 | HeLa | cell growth or viability, resazurin | – | – | CC50 | > 100 µM |
| Fc1ccc(-c2csc(NN=Cc3ccc[nH]3)n2)cc1 | – | haemolysis | human | 50 µM, 30 min, pH 7.4 | haemolysis | 26.3% |
| COc1ccc(S(=O)(=O)Nc2c(C(=O)Nc3c(C(=O)O)cc(OC)c(OC)c3OC)cc(OC)c(OC)c2OC)cc1 | HeLa | cell growth or viability, XTT | – | 72 h | pIC50 | 4.02 |
| CC(CCc1ccccc1)=NNc1nc(-c2ccc(F)cc2)cs1 | – | haemolysis | human | 50 µM, 30 min, pH 7.4 | haemolysis | 8.38% |
| Cc1nc2ccc(Cl)cn2c1C(=O)N1CCN(Cc2cn(-c3ccc(C(F)(F)F)cc3)nn2)CC1 | HeLa | cell growth or viability, resazurin | – | – | CC50 | > 100 µM |
| C=CC(=O)N(C)CCOc1c(N)ncnc1-c1cc(F)cc(NC(=O)c2ccc(C3CC3)cc2F)c1C | CYP2B6 | enzyme activity, substrate | – | 10 min, pH 7.4 | Km | 1.3 µM |
| Fc1ccc(-c2csc(NN=Cc3cccs3)n2)cc1 | – | haemolysis | human | 50 µM, 30 min, pH 7.4 | haemolysis | 32.4% |
| CCOP(=O)(OCC)[C@@H]1C[C@H](n2cc(Cn3ccc(NC(C)=O)nc3=O)nn2)ON1C (racemic) | HEL | cell growth or viability | – | 72 h | CC50 | > 100 µM |
| CCc1cc(/C(C)=N/OCc2ccc(C3CCCCC3)c(C(F)(F)F)c2)ccc1CN1CC(C(=O)O)C1 | CYP2B6 | enzyme activity, inhibitor | human, liver microsomes | 100 µM, 20 min | inhibition | 21% |
| CCCc1cn(CCN2CCN(C(=O)c3c(C)nc4ccc(Cl)cn34)CC2)nn1 | HeLa | cell growth or viability, resazurin | – | – | CC50 | > 100 µM |
| Cc1ccc(C(=O)N2CCOC[C@H]2Cc2cccc(-n3nccn3)c2)c(-n2nccn2)c1 | CYP2B6 | enzyme activity, inhibitor | human, liver microsomes | 100 µM | inhibition | 44% |
| CCOP(=O)(OCC)[C@@H]1C[C@@H](n2cc(Cn3cc(C)c(=O)[nH]c3=O)nn2)ON1C (racemic) | HEL | cell growth or viability | – | 72 h | CC50 | > 100 µM |
| Cc1ccn2c(C(=O)N3CCN(CCn4cc(-c5ccc(C(C)(C)C)cc5)nn4)CC3)c(C)nc2c1 | HeLa | cell growth or viability, resazurin | – | – | CC50 | > 100 µM |
| CCOP(=O)(OCC)[C@@H]1C[C@H](n2cc(Cn3cnc4c(N)ncnc43)nn2)ON1C (relative stereo) | HEL | cell growth or viability | – | 72 h | CC50 | > 100 µM |
| Cc1ccn2c(C(=O)N3CCN(Cc4cn(-c5cccc([N+](=O)[O-])c5)nn4)CC3)c(C)nc2c1 | HeLa | cell growth or viability, resazurin | – | – | CC50 | > 100 µM |
| Cc1ccc(C=NNc2nc(-c3ccc(F)cc3)cs2)o1 | – | haemolysis | human | 10 µM, 30 min, pH 7.4 | haemolysis | 1.2% |
| C[C@@H]1[C@H](O)[C@@H](C)/C=C/C=C/C=C/C=C/C=C/C=C/C=C/[C@H](O[C@@H]2O[C@H](C)[C@@H](O)[C@H](N)[C@@H]2O)C[C@@H]2O[C@](O)(C[C@@H](O)C[C@@H](O)[C@H](O)CC[C@@H](O)C[C@@H](O)CC(=O)O[C@H]1C)C[C@H](O)[C@H]2C(=O)O | – | haemolysis | human | 0.5 µg/mL, 1 h | haemolysis | 3.73% |
| Cc1ccn2c(C(=O)N3CCN(Cc4cn(-c5ccc(C(F)(F)F)cc5)nn4)CC3)c(C)nc2c1 | HeLa | cell growth or viability, resazurin | – | – | CC50 | > 100 µM |
| CN(CCC(=O)O)C(=O)c1ccc2c(c1)CC[C@@H]1[C@@H]2CC[C@]2(C)C(c3cncc(F)c3)=CC[C@@H]12 | UGT1A6 | enzyme activity, inhibitor | – | – | pIC50 | < 4.52 |
| COc1cccc(-n2cc(CN3CCN(C(=O)c4c(C)nc5cc(C)ccn45)CC3)nn2)c1 | HeLa | cell growth or viability, resazurin | – | – | CC50 | > 100 µM |
| CCOP(=O)(OCC)[C@@H]1C[C@@H](n2cc(Cn3ccc(=O)[nH]c3=O)nn2)ON1C (racemic) | HeLa | cell growth or viability | – | 72 h | CC50 | ≥ 250 µM |
| Oc1ccc(Cl)cc1C=NNc1nc(-c2ccc(F)cc2)cs1 | – | haemolysis | human | 100 µM, 30 min, pH 7.4 | haemolysis | 52.5% |
| Cc1nc2ccc(Cl)cn2c1C(=O)N1CCN(Cc2cn(-c3cccc(C(F)(F)F)c3)nn2)CC1 | HeLa | cell growth or viability, resazurin | – | – | CC50 | > 100 µM |
| CCOc1ccccc1C=NNc1nc(-c2ccc(F)cc2)cs1 | – | haemolysis | human | 50 µM, 30 min, pH 7.4 | haemolysis | 16.8% |
| OC(Cn1cncn1)(Cn1cncn1)c1ccc(F)cc1F | – | haemolysis | human | 8 µg/mL, 1 h | haemolysis | 4.52% |
